Assay results taken from ChEMBL document CHEMBL1124824, “Synthesis and biological activity of atrial natriuretic factor analogues: effect of modifications to the disulfide bridge” (J Med Chem, 1990).
Starred links: 1 amine or outer side, 2 acyl side, 3 side chain; linkers in the order of their positions; H or OH if unused. Positions of bridges follow the written chain, without caps; N, C: chain ends. Non-standard residues stand in square brackets, D forms with d. Residues, ends and D or L forms follow the SMILES beside them. Pen = CC(C)(S)[C@H](N)C(=O)O; hCys = N[C@@H](CCS)C(=O)O; X2 = O=C(CCC[*:2])[*:1]; X1 = O=C(CC[*:2])[*:1]

What was measured:
Rattus norvegicus [1] = species: Rattus norvegicus; assay: Compound was tested for antihypertensive activity in DOCA nephrectomized rats.; type: functional
Method in brief: (§1)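 Rats were anesthetized with halothane after skin infiltration with 2% lidocaine, and the femoral artery and vein were cannulated. After recovery, arterial pressure was recorded. A saline control period was followed by i.v. infusion in 30-min steps at 0.1, 0.2, 0.5 and 1.0 μg/kg per min (70 μL/kg per min). Hydralazine (100 μg/kg per min) was given for standardization. ED50 is in nmol/kg per min, from six animals.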

Rattus norvegicus [2] = species: Rattus norvegicus; assay: Compound was tested for the Cl- excretion for treated over control animals; type: functional
Method in brief: (§2)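 Male Sprague-Dawley rats (300-325 g) under halothane/lidocaine had femoral artery, femoral vein and bladder cannulated. After at least 1 h of recovery in restraint, they received Ringer's (1.2 mL/h), with 10-min urine collections over a 30-min control period. Infusion of 0.5 μg/kg per min for 30 min and a 30-min Ringer's recovery followed. Na+, K+ and Cl- were measured with an electrolyte analyzer, reported as treated minus control μmol/sample. Volume ratio is treated/control over three consecutive 10-min samples, six animals.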

Rattus norvegicus [3] = species: Rattus norvegicus; assay: Compound was tested for the K+ excretion for treated over control animals; type: functional; method in brief: as §2
Rattus norvegicus [4] = species: Rattus norvegicus; assay: Compound was tested for antihypertensive activity in 5/6 nephrectomized rats.; type: functional; method in brief: as §1
Rattus norvegicus [5] = assay: Compound was tested for diuretic activity and the ratio of urine volume for treated over control animals was reported after infused at a dose of 0.5 ug/kg.; type: functional; method in brief: as §2
Rattus norvegicus [6] = species: Rattus norvegicus; assay: Compound was tested for the Na+ excretion for treated over control animals; type: functional; method in brief: as §2
Rattus norvegicus [7] = species: Rattus norvegicus; assay: Compound was tested for the K+ excretion for treated over control animals.; type: functional; method in brief: as §2
Rattus norvegicus [8] = species: Rattus norvegicus; assay: Compound was tested for the Na+ excretion for treated over control animals.; type: functional; method in brief: as §2
Oryctolagus cuniculus = species: Oryctolagus cuniculus; assay: Compound was tested for the inhibition of the stimulated contractions of the superfused rabbit thoracic aortic rings.; type: functional, Aorta
Method in brief: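 Rabbit thoracic aorta rings (4 mm) were held isometrically at 10-g resting tension, superfused and precontracted with phenylephrine. Test peptide was added to the superfusate above the tissue in successively higher doses after each recovery. Doses were based on peptide content. EC50 came from the dose-response curve, mean of three determinations ± SEM.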

[9] = biological target: T1, Atrial natriuretic peptide receptor 3 (Mus musculus, UniProt P70180); assay: Binding affinity was determined based on the displacement of [125]r-ANF (99-126) from binding sites on mouse fibroblasts (NIH 3T3) cells (Atrionatriuretic peptide receptor C).
T1 sequence (P70180 whole entry): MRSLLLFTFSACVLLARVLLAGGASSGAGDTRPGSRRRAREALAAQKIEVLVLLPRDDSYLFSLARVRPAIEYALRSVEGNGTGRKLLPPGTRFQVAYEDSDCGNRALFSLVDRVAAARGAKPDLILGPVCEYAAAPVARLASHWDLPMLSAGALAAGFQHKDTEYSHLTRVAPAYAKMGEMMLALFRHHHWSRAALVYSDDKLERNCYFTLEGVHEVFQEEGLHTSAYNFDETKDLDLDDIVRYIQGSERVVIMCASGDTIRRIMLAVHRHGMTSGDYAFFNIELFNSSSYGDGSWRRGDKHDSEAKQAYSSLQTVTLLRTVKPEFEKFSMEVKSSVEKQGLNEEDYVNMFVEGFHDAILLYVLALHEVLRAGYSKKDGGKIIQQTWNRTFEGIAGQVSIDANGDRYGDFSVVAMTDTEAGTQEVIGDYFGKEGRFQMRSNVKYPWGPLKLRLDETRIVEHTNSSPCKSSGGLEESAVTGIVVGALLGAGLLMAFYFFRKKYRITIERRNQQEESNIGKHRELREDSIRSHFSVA

[10] = biological target: T2, Atrial natriuretic peptide receptor 2 (Bos taurus, UniProt P46197); assay: Binding affinity was determined based on the displacement of [125]r-ANF (99-126) from binding sites on bovine adrenal zona glomerulosa cell membranes (Atrionatriuretic peptide receptor B)
T2 sequence (P46197 whole entry): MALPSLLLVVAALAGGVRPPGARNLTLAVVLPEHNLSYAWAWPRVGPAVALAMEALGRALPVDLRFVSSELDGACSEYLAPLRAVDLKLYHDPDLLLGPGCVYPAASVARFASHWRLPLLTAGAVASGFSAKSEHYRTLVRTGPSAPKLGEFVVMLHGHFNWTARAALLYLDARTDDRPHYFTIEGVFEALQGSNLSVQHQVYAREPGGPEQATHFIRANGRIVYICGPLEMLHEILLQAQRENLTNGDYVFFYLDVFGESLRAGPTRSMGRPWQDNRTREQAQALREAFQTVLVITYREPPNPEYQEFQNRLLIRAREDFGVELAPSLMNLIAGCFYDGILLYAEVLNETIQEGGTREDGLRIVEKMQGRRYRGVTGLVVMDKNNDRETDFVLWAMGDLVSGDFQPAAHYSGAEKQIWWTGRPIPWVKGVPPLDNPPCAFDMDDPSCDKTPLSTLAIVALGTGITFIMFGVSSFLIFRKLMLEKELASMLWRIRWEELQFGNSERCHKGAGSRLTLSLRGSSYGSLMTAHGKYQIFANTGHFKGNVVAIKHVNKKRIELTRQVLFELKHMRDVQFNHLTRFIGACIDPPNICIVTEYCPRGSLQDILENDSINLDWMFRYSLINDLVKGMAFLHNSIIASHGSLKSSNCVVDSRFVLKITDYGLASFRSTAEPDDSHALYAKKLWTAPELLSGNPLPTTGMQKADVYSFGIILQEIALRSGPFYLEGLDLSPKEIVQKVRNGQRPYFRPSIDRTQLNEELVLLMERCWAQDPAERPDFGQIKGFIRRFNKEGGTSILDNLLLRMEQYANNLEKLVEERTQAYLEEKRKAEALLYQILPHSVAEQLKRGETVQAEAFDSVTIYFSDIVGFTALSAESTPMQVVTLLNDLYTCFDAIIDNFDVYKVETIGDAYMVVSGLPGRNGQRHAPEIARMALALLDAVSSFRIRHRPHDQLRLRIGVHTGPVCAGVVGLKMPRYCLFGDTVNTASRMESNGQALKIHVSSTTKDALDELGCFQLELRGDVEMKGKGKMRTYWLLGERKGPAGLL

SMILES | ED50 (Rattus norvegicus [1]) [nM/min/kg] | Electrolyte excretion (Rattus norvegicus [2]) [umol/sample] | Electrolyte excretion (Rattus norvegicus [3]) [uM sample-1] | ED50 (Rattus norvegicus [4]) [nM/min/kg] | Ratio (Rattus norvegicus [5]) | Electrolyte excretion (Rattus norvegicus [6]) [uM sample-1] | Electrolyte excretion (Rattus norvegicus [7]) [uM sample-1] | Electrolyte excretion (Rattus norvegicus [8]) [uM sample-1] | EC50 (Oryctolagus cuniculus) [M 50ul-1] | IC50 [9] [nM] | IC50 [10] [nM]
CC[C@H](C)[C@@H]1NC(=O)[C@H](CCCN=C(N)N)NC(=O)[C@H](CC(=O)O)NC(=O)[C@H]([C@@H](C)CC)NC(=O)[C@H](CCCN=C(N)N)NC(=O)CNC(=O)CNC(=O)[C@H](Cc2ccccc2)NC(=O)[C@@H](NC(=O)[C@H](CO)NC(=O)[C@H](CO)NC(=O)[C@H](CCCN=C(N)N)NC(=O)[C@H](CC(C)C)NC(=O)[C@@H](N)CO)CSSC[C@@H](C(=O)N[C@@H](CC(N)=O)C(=O)N[C@@H](CO)C(=O)N[C@@H](Cc2ccccc2)C(=O)N[C@@H](CCCN=C(N)N)C(=O)N[C@@H](Cc2ccc(O)cc2)C(=O)O)NC(=O)CNC(=O)[C@H](CC(C)C)NC(=O)CNC(=O)[C@H](CO)NC(=O)[C@H](CCC(N)=O)NC(=O)[C@H](C)NC(=O)CNC1=O | 0.1 | 72.4 | 16.2 | 0.14 | 3.1 | 57.4 |  |  |  |  | 
CC[C@H](C)[C@@H]1NC(=O)[C@H](CCCN=C(N)N)NC(=O)[C@H](CC(=O)O)NC(=O)[C@H]([C@@H](C)CC)NC(=O)[C@H](CCCN=C(N)N)NC(=O)CNC(=O)CNC(=O)[C@H](Cc2ccccc2)NC(=O)CCC=CC[C@@H](C(=O)N[C@@H](CC(N)=O)C(=O)N[C@@H](CO)C(=O)N[C@@H](Cc2ccccc2)C(=O)N[C@@H](CCCN=C(N)N)C(=O)N[C@@H](Cc2ccc(O)cc2)C(=O)O)NC(=O)CNC(=O)[C@H](CC(C)C)NC(=O)CNC(=O)[C@H](CO)NC(=O)[C@H](CCC(N)=O)NC(=O)[C@H](C)NC(=O)CNC1=O |  | 7.3 |  | 1.2 | 2.5 |  | 3.2 | 0.4 |  |  | 
CC[C@H](C)[C@@H]1NC(=O)[C@H](CCCN=C(N)N)NC(=O)[C@H](CC(=O)O)NC(=O)[C@H]([C@@H](C)CC)NC(=O)[C@H](CCCN=C(N)N)NC(=O)CNC(=O)CNC(=O)[C@H](Cc2ccccc2)NC(=O)CCCSC[C@@H](C(=O)N[C@@H](CC(N)=O)C(=O)N[C@@H](CO)C(=O)N[C@@H](Cc2ccccc2)C(=O)N[C@@H](CCCN=C(N)N)C(=O)N[C@@H](Cc2ccc(O)cc2)C(=O)O)NC(=O)CNC(=O)[C@H](CC(C)C)NC(=O)CNC(=O)[C@H](CO)NC(=O)[C@H](CCC(N)=O)NC(=O)[C@H](C)NC(=O)CNC1=O (FGGRIDRIGAQSGLGCNSFRY-OH; linker N-16 via X2) | 0.72 | 41.1 | 10.2 | 1.1 | 2.8 | 34 |  |  |  |  | 
CC[C@H](C)[C@@H]1NC(=O)[C@H](CCCN=C(N)N)NC(=O)[C@H](CC(=O)O)NC(=O)[C@H]([C@@H](C)CC)NC(=O)[C@H](CCCN=C(N)N)NC(=O)CNC(=O)CNC(=O)[C@H](Cc2ccccc2)NC(=O)CCCSC(C)(C)[C@@H](C(=O)N[C@@H](CC(N)=O)C(=O)N[C@@H](CO)C(=O)N[C@@H](Cc2ccccc2)C(=O)N[C@@H](CCCN=C(N)N)C(=O)N[C@@H](Cc2ccc(O)cc2)C(=O)O)NC(=O)CNC(=O)[C@H](CC(C)C)NC(=O)CNC(=O)[C@H](CO)NC(=O)[C@H](CCC(N)=O)NC(=O)[C@H](C)NC(=O)CNC1=O (FGGRIDRIGAQSGLG[Pen]NSFRY-OH; linker N-16 via X2) | 0.14 | 39.6 | 24.8 | 0.11 | 3 | 17.9 |  |  |  |  | 
CC[C@H](C)[C@@H]1NC(=O)[C@H](CCCN=C(N)N)NC(=O)[C@H](CC(=O)O)NC(=O)[C@H]([C@@H](C)CC)NC(=O)[C@H](CCCN=C(N)N)NC(=O)CNC(=O)CNC(=O)[C@H](Cc2ccccc2)NC(=O)CCSCC[C@@H](C(=O)N[C@@H](CC(N)=O)C(=O)N[C@@H](CO)C(=O)N[C@@H](Cc2ccccc2)C(=O)N[C@@H](CCCN=C(N)N)C(=O)N[C@@H](Cc2ccc(O)cc2)C(=O)O)NC(=O)CNC(=O)[C@H](CC(C)C)NC(=O)CNC(=O)[C@H](CO)NC(=O)[C@H](CCC(N)=O)NC(=O)[C@H](C)NC(=O)CNC1=O (FGGRIDRIGAQSGLG[hCys]NSFRY-OH; linker N-16 via X1) | 0.83 | 15.9 | 3.5 | 1.2 | 1.7 | 7.2 |  |  |  |  | 
CC[C@H](C)[C@@H]1NC(=O)[C@H](CCCN=C(N)N)NC(=O)[C@H](CC(=O)O)NC(=O)[C@H]([C@@H](C)CC)NC(=O)[C@H](CCCN=C(N)N)NC(=O)CNC(=O)CNC(=O)[C@H](Cc2ccccc2)NC(=O)[C@@H](N)CSSC[C@@H](C(=O)N[C@@H](CC(N)=O)C(=O)N[C@@H](CO)C(=O)N[C@@H](Cc2ccccc2)C(=O)N[C@@H](CCCN=C(N)N)C(=O)N[C@@H](Cc2ccc(O)cc2)C(=O)O)NC(=O)CNC(=O)[C@H](CC(C)C)NC(=O)CNC(=O)[C@H](CO)NC(=O)[C@H](CCC(N)=O)NC(=O)[C@H](C)NC(=O)CNC1=O (H-CFGGRIDRIGAQSGLGCNSFRY-OH; disulfide 1-17) | 0.1 | 28.5 | 12.9 |  |  | 15.9 |  |  | 3.1e-10 | 0.5 | 3.6
CC[C@H](C)[C@@H]1NC(=O)[C@H](CCCN=C(N)N)NC(=O)[C@H](CC(=O)O)NC(=O)[C@H]([C@@H](C)CC)NC(=O)[C@H](CCCN=C(N)N)NC(=O)CNC(=O)CNC(=O)[C@H](Cc2ccccc2)NC(=O)[C@@H](NC(=O)[C@H](CO)NC(=O)[C@@H](N)CO)CSSC[C@@H](C(=O)N[C@@H](CC(N)=O)C(=O)N[C@@H](CO)C(=O)N[C@@H](Cc2ccccc2)C(=O)N[C@@H](CCCN=C(N)N)C(=O)N[C@@H](Cc2ccc(O)cc2)C(=O)O)NC(=O)CNC(=O)[C@H](CC(C)C)NC(=O)CNC(=O)[C@H](CO)NC(=O)[C@H](CCC(N)=O)NC(=O)[C@H](C)NC(=O)CNC1=O (H-SSCFGGRIDRIGAQSGLGCNSFRY-OH; disulfide 3-19) | 0.16 |  | 23 | 0.13 | 2.7 | 79.6 |  |  |  |  | 
